Results from different studies.
Protocols differ between the studies behind these lines.
Target: TGF-beta receptor type-1 (TGFBR1, Homo sapiens, UniProt P36897)
Residues used in one study (P36897 34-503): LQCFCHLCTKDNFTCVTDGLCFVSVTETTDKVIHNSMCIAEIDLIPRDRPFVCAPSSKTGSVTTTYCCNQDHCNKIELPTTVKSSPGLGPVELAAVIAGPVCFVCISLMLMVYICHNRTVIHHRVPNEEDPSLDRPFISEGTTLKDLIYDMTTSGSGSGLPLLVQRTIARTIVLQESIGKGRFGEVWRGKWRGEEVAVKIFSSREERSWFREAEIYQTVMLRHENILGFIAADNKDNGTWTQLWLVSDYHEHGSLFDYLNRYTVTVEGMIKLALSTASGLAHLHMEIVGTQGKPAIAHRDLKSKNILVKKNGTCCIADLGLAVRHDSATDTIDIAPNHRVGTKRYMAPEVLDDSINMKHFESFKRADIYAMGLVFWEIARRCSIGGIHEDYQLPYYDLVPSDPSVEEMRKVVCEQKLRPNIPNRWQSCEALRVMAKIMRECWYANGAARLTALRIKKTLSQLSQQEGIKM

O=C(c1ccc(Nc2ncc(Cl)c(-c3ccc(Cl)s3)n2)cc1)N1CCC(N2CCCC2)CC1
remaining binding (binding; competition with immobilised ligand; 1 µM): 55%

C[C@@H](c1ccc(-n2cnc3c(N)ncnc32)cc1)N1CCc2nn(C)c(Cc3ccccc3)c2C1=O
remaining binding (binding; competition with immobilised ligand; 0.1 µM): 82%

C[C@@H]1CCN(c2nccc(-c3cnn4ncccc34)n2)C1
remaining binding (binding; 1 µM): 98%

FC(F)(F)c1ccc2c(c1)nc(-c1cccnc1)n2C1CC1
remaining binding (cell-free assay; competition with immobilised ligand; 1 µM): 78%

O=C(NCCCN1CCOCC1)c1ccc(Nc2ncc(Cl)c(-c3ccc(Cl)s3)n2)cc1
remaining binding (binding; competition with immobilised ligand; 1 µM): 69%

CC1CCCN1c1nccc(-c2cnn3ncccc23)n1 (stereo not shown)
remaining binding (binding; 1 µM): 100%

O=C(c1ccc(Nc2ncc(Cl)c(-c3cc4ccccc4s3)n2)cc1)N1CCC(N2CCCC2)CC1
remaining binding (binding; competition with immobilised ligand; 1 µM): 52%

N[C@H]1CCN(c2nccc(-c3cnn4ncccc34)n2)C1
remaining binding (binding; 1 µM): 100%

N#Cc1ccccc1CSc1nnc2c(n1)[nH]c1ccccc12
remaining binding (binding; competition with immobilised ligand; 10 µM): 100%

CN(c1nccc(-c2cnn3ncccc23)n1)C1CC1
remaining binding (binding; 1 µM): 32%

FC(F)(F)Oc1cccc(-c2cnc3ccc(-c4ccncc4)nn23)c1
remaining binding (cell-free assay; competition with immobilised ligand; 5 µM): 83%

CC(=O)Nc1c(C(C)=O)c(=O)n(C)c2nc(-c3ccc(Cl)cc3Cl)c(-c3ccc(Cl)cc3)cc12
remaining binding (cell-free assay; competition with immobilised ligand; 1 µM): 82%

CN(C)c1ncc(F)c(-c2cnn3ncccc23)n1
remaining binding (binding; 1 µM): 86%

O=S(=O)(NC1CCC(c2cc(F)ccc2F)(S(=O)(=O)c2ccc(Cl)cc2)CC1)C(F)(F)F (stereo not shown)
remaining binding (cell-free assay; competition with immobilised ligand; 1 µM): 100%

C[C@@H]1CN(c2ccc3ncc(-c4ccc5[nH]nc(C6CC6)c5c4)n3n2)C[C@H](C)O1
remaining binding (binding; competition with immobilised ligand; 0.5 µM): 100%

COc1ccc2c(c1)O[C@H](c1ccc(OC)c(OC)c1)C[C@@H]2NC(=O)C1(c2ccc3c(c2)OC(F)(F)O3)CC1
remaining binding (cell-free assay; competition with immobilised ligand; 1 µM): 100%

c1cncc(-c2cccc(Nc3nccc(NC4CCCCC4)n3)c2)c1
remaining binding (binding; competition with immobilised ligand; 10 µM): 75%

Cc1nc(C2CCN(C(=O)c3ccc(OC(F)(F)F)cc3N)CC2)c2ncc(N3CCN(C)CC3)cc2n1
remaining binding (cell-free assay; competition with immobilised ligand; 1 µM): 80%

CN(CCCC(F)(F)F)c1nccc(-c2cnn3ncccc23)n1
remaining binding (binding; 1 µM): 100%

O=C(Nc1cccnn1)N1CCC(=Cc2cccc(Oc3ccc(C(F)(F)F)cn3)c2)CC1
remaining binding (cell-free assay; competition with immobilised ligand; 1 µM): 61%

CCN1CCN(Cc2ccc(C(=O)Nc3ccc(C)c(Oc4ccc5c(c4)CC(=O)N5)c3)cc2C(F)(F)F)CC1
remaining binding (binding; competition with immobilised ligand; 1 µM): 100%

Nc1c(C(=O)NCc2ccc(C(=O)NCCCC3CCCCC3)cc2)cnn1-c1ccccc1
remaining binding (cell-free assay; competition with immobilised ligand; 0.1 µM): 100%

O=C(NCC1CCOCC1)c1n[nH]cc1NC(=O)c1c(F)cccc1F
remaining binding (binding; competition with immobilised ligand; 1 µM): 96%

CNC(=O)[C@@H]1CC[C@@H](n2c(-c3ccc4cnccc4c3)nc3ccc(C(=O)NCc4cccc(C(N)=O)c4)cc32)C1
remaining binding (binding; competition with immobilised ligand; 1 µM): 88%

Cc1nc(Cc2cccc(C(F)(F)F)c2)sc1-c1ccc(C(N)=O)nc1
remaining binding (cell-free assay; competition with immobilised ligand; 1 µM): 90%
